Results collected from several papers.
Lines come from different studies, so protocols differ. pIC50: −log10 of the molar value.
Effect on: cell growth or viability

COc1ccccc1Cn1nc(-c2ccc(CO)o2)c2ccccc21
pIC50 (HuCCT-1; ATP luminescence): < 4.34

Cc1ccc(C(=O)Nc2ccc(-c3ccc4ncn(Cc5ccccc5)c(=O)c4c3)cn2)cc1
pIC50 (HCC827; CCK-8; 72 h): < 5.00

O=c1[nH]cc(F)c(=O)[nH]1
pIC50 (WI-38; MTT; 72 h): 4.37

C=CC(C)(C)c1[nH]cnc1/C=C1/NC(=O)[C@H](C(C)C)NC1=O
pIC50 (ASPC1; SRB): < 4.82

OCc1ccc(-c2nn(Cc3ccccc3)c3ccccc23)o1
pIC50 (HuCCT-1; ATP luminescence): < 4.34

O=P1(C2CCCCC2)CCCCC1
pIC50 (HaCaT; MTT; 72 h): < 4.00

O=c1[nH]cc(F)c(=O)[nH]1
IC50 (HaCaT; SRB): 0.05 µg/mL

CCCCC(=O)Nc1ccc(-c2ccc3ncn(CCCC)c(=O)c3c2)cn1
pIC50 (HCC827; CCK-8; 72 h): 6.89

O=C1CS/C(=N\c2cc(C(F)(F)F)ccc2-c2nnc(N3C(=O)CS/C3=N\c3ccc(F)cc3)s2)N1c1ccc(F)cc1
pIC50 (WI-38; MTT): 4.72

NCc1ccc(-c2nn(Cc3ccccn3)c3cccnc23)o1
pIC50 (HuCCT-1; ATP luminescence): < 4.34

Cc1ccc(NC(=O)Nc2ccc(-c3ccc4ncn(Cc5ccccc5)c(=O)c4c3)cn2)cc1
pIC50 (HCC827; CCK-8; 72 h): < 5.00

CN1CCC(NC2CCc3[nH]c4c(C(N)=O)ccc(-c5ccccc5Cl)c4c3C2)CC1 (centres unmarked)
pIC50 (HuCCT-1; 96 h): 8.91

CC1(P2(=O)CCCCC2)CCCCC1
pIC50 (HaCaT; MTT; 72 h): < 4.00

CCCCC(=O)Nc1ccc(-c2ccc3ncn(CCCF)c(=O)c3c2)cn1
pIC50 (HCC827; CCK-8; 72 h): 7.04

COc1ccc(N=C2SCC(=O)N2c2nnc(-c3ccc(C(F)(F)F)cc3N=C3SCC(=O)N3c3ccc(OC)cc3)s2)cc1
pIC50 (WI-38; MTT): 4.16

COc1cnccc1Cn1nc(-c2ccc(CO)o2)c2ccccc21
pIC50 (HuCCT-1; ATP luminescence): < 4.34

COc1cccc2c1C(=O)c1c(O)c3c(c(O)c1C2=O)C[C@@](O)(C(=O)CO)C[C@@H]3O[C@H]1C[C@H](N)[C@H](O)[C@H](C)O1
pIC50 (WI-38; MTT): 4.28

CC1=CC(=O)C(C(C)C)=CC1=O
pIC50 (SNB-19; SRB; 48 h): 4.24

O=C1CS/C(=N\c2cc(C(F)(F)F)ccc2-c2nnc(N3C(=O)CS/C3=N\c3ccc(F)c(O)c3)s2)N1c1ccc(F)c(O)c1
pIC50 (WI-38; MTT): 4.69

CCCCn1cnc2ccc(-c3ccc(NC(=O)NCC)nc3)cc2c1=O
pIC50 (HCC827; CCK-8; 72 h): < 5.00
